Activity calls are given as the source filed them. The calls are words filed in the database; no cut-off is given here.
What was measured:
[1] = species on record: Sus scrofa; assay: Inhibition of purified porcine tubulin polymerization measured every 1 min for 30 mins
[2] = biological target: Histone deacetylase 1 (Homo sapiens, UniProt Q13547); assay: Inhibition of recombinant human HDAC1 using fluorogenic substrate by fluorescence assay
[3] = species on record: Homo sapiens; assay: Inhibition of HDAC in human PC3 cells assessed as increase in alpha-tubulin acetylation by Western blot analysis; assay type: cell-based
How it was run: (§1)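 PC3 prostate cancer cells treated, then lysed in 20 mM Tris-HCl pH 7.5 with 150 mM NaCl, EDTA/EGTA, phosphatase and protease inhibitors, 0.1% Triton X-100. Lysates spun 13,000 rpm for 30 min, then immunoblotted for acetylated α-tubulin and acetylated histone H3.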

[4] = species on record: Homo sapiens; assay: Inhibition of HDAC in human PC3 cells assessed as increase in histone-H3 acetylation by Western blot analysis; assay type: cell-based; how it was run: as §1
[5] = tested on: PC-3; assay: Antitumor activity against human PC3 cells xenografted in athymic nude mouse assessed as tumor growth inhibition at 100 mg/kg, po qd administered daily measured twice per week relative to control; assay type: functional; settings: PC-3, po, read-out: TGI
How it was run: (§2)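 Male athymic nude mice (5–6 wk) given 1 × 10⁷ PC3 cells s.c.; randomized by tumor size at ~150–350 mm³. Oral dosing daily, vehicle 5% DMSO + 5% Cremophor in D5W. Caliper volumes twice weekly, (length × width²)/2; %TGI = {1-[(Tt/T0)/(Ct/C0)]/1-[C0/Ct]}*100 against vehicle controls.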

[6] = tested on: PC-3; assay: Antitumor activity against human PC3 cells xenografted in athymic nude mouse assessed as tumor growth inhibition at 200 mg/kg, po qd administered daily measured twice per week relative to control; assay type: functional; settings: PC-3, po, read-out: TGI; how it was run: as §2
[7] = tested on: Mus musculus; assay: Toxicity in human PC3 cells xenografted in athymic nude mouse assessed as body weight loss at 100 to 200 mg/kg, po qd administered daily measured daily during first week followed by twice per week; assay type: organism-based; settings: in vivo
How it was run: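 PC3 xenograft nude mice (male, 5–6 wk) given daily oral drug in 5% DMSO + 5% Cremophor in D5W. Body weight recorded daily in week one, then twice weekly, compared with vehicle group.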

[8] = tested on: RPMI-8226; assay: Antitumor activity against human RPMI8226 cells xenografted in ip dosed athymic nude mouse assessed as tumor growth inhibition administered once daily measured twice per week; assay type: functional, organism-based
How it was run: (§3)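 Male athymic nude mice (5–6 wk) implanted s.c. with 1 × 10⁷ RPMI-8226 myeloma cells; randomized by tumor size at ~150–350 mm³. Daily i.p. injection, vehicle 5% DMSO + 5% Cremophor in D5W. Tumor volume by calipers twice weekly as (length × width²)/2; %TGI derived from treated vs control volume ratios at time t and time 0.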

[9] = tested on: RPMI-8226; assay: Antitumor activity against human RPMI8226 cells xenografted in athymic nude mouse assessed as tumor growth inhibition at 50 mg/kg, ip qd measured twice per week relative to control; assay type: functional; settings: RPMI-8226, ip, read-out: TGI; how it was run: as §3
[10] = tested on: RPMI-8226; assay: Antitumor activity against human RPMI8226 cells xenografted in athymic nude mouse assessed as tumor growth inhibition at 100 mg/kg, ip qd measured twice per week relative to control; assay type: functional; settings: RPMI-8226, ip, read-out: TGI; how it was run: as §3
[11] = tested on: Mus musculus; assay: Toxicity in human RPMI8226 cells xenografted in athymic nude mouse assessed as body weight loss at 50 to 100 mg/kg, ip qd measured daily during first week followed by twice per week; assay type: organism-based; settings: in vivo
How it was run: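 RPMI-8226 xenograft nude mice (male, 5–6 wk) dosed i.p. daily in 5% DMSO + 5% Cremophor in D5W. Body weight measured daily for the first week, then twice weekly.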

[12] = biological target: Histone deacetylase 4 (Homo sapiens, UniProt P56524); assay: Inhibition of recombinant human HDAC4 using fluorogenic substrate by fluorescence assay
Histone deacetylase 4, sequence (P56524 whole entry): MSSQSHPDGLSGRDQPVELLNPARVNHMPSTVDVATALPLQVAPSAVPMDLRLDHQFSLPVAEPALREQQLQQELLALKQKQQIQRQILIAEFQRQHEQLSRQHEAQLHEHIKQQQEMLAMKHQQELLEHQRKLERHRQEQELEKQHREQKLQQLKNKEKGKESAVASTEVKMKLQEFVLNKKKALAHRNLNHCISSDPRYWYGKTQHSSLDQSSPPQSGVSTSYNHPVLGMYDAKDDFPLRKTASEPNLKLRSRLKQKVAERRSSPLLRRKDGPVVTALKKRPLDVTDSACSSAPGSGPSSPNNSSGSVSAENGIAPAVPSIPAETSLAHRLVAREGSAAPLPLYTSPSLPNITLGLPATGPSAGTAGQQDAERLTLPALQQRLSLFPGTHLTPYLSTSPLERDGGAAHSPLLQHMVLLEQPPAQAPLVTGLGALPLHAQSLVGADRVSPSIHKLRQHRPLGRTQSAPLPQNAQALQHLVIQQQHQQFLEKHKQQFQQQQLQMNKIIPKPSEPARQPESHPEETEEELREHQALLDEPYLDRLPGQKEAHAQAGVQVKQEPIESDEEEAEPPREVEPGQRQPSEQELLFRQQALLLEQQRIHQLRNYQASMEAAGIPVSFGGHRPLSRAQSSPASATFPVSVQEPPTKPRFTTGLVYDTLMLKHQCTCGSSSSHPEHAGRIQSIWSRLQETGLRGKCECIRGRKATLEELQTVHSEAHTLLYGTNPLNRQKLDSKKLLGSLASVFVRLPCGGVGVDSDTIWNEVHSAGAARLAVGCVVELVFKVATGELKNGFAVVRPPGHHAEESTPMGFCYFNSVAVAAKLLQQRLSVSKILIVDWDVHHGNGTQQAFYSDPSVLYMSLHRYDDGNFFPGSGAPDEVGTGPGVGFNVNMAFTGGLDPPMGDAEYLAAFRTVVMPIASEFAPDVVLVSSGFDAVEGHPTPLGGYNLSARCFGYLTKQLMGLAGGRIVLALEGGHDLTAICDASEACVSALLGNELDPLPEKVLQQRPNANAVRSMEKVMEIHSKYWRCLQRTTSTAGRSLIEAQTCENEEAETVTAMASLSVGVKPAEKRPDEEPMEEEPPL

[13] = biological target: T1, Histone deacetylase 11 (Homo sapiens, UniProt Q96DB2); assay: Inhibition of recombinant human HDAC11 using fluorogenic substrate by fluorescence assay
T1 sequence (Q96DB2 whole entry): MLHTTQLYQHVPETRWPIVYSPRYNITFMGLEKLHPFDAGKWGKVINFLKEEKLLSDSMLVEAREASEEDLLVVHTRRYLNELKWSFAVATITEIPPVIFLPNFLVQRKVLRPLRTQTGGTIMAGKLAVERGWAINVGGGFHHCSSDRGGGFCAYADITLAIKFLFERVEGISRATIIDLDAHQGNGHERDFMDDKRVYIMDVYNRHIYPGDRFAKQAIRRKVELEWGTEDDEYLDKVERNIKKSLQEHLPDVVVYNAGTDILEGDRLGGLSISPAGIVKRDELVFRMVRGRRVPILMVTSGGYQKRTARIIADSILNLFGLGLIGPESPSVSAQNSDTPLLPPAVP

[14] = biological target: T2, Histone deacetylase 7 (Homo sapiens, UniProt Q8WUI4); assay: Inhibition of recombinant human HDAC7 using fluorogenic substrate by fluorescence assay
T2 sequence (Q8WUI4 whole entry): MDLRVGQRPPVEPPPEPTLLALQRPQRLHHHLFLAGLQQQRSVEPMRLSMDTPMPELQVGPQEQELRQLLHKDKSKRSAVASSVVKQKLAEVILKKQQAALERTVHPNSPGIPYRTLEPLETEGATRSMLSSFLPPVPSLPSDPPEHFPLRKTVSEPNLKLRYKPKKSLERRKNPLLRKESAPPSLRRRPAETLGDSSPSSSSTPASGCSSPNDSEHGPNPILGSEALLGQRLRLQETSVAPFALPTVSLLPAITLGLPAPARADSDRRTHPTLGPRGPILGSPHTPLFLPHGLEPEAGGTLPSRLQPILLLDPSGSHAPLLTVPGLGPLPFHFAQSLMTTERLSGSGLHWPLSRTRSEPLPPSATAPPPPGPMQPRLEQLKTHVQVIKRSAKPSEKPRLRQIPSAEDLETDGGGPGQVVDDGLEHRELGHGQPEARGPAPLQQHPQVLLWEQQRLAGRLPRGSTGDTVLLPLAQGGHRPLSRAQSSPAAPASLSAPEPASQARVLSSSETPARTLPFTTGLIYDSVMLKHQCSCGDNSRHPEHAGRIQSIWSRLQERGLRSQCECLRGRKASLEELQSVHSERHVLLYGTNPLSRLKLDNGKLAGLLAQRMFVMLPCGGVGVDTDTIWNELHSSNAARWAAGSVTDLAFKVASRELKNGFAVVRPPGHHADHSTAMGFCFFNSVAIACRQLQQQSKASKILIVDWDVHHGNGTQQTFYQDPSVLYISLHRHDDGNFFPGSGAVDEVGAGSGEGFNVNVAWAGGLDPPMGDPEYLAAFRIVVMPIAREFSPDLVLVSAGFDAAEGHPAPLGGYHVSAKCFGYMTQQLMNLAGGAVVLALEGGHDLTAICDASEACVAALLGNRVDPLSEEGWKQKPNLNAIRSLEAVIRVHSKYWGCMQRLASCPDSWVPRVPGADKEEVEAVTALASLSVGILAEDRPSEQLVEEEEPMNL

[15] = species on record: Homo sapiens; assay: Inhibition of HDAC in human PC3 cells assessed as increase in alpha-tubulin acetylation at 0.01 to 10 uM by Western blot analysis; assay type: cell-based; how it was run: as §1

Histone deacetylase 1, sequence (Q13547 whole entry): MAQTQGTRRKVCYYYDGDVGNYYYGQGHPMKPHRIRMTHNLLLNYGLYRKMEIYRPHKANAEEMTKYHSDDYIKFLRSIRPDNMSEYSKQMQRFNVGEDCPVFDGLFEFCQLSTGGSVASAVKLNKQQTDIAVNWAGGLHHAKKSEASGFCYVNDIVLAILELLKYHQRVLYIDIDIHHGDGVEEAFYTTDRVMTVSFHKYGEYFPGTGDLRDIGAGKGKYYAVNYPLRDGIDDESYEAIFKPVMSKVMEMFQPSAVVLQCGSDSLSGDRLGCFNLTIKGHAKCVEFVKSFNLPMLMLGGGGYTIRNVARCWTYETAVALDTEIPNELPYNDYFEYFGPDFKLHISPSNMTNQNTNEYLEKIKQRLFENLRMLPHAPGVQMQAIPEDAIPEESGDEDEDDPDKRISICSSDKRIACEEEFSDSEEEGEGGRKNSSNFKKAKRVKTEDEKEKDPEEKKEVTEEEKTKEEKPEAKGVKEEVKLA

| SMILES | inhibition [1] | IC50 [2] [µM] | alpha-tubulin acetylation increase [3] | inhibition [4] | inhibition in vivo at 100 mg/kg [5] [%] | inhibition in vivo at 200 mg/kg [6] [%] | Activity [7] | TGI [8] | inhibition in vivo at 50 mg/kg [9] [%] | inhibition in vivo at 100 mg/kg [10] [%] | Activity [11] | IC50 ([12]; read-out: IC50) [µM] | IC50 [13] [µM] | IC50 [12] | IC50 [14] | inhibition [15] |
| --- | --- | --- | --- | --- | --- | --- | --- | --- | --- | --- | --- | --- | --- | --- | --- | --- |
| COc1ccc2c(C(=O)c3cc(OC)c(OC)c(OC)c3)cn(Cc3ccc(C(=O)NO)cc3)c2c1 | Dose-dependent effect | 0.573 | Dose-dependent effect | Dose-dependent effect | 24.8 | 68.5 | Non-Toxic | Dose-dependent effect | 35.8 | 58.2 | Non-Toxic | 1.98 | 0.651 | – | – | – |
| COc1ccc2c(C(=O)c3cc(OC)c(OC)c(OC)c3)cn(S(=O)(=O)c3cccc(/C=C/C(=O)NO)c3)c2c1 | – | 0.468 | – | – | – | – | – | – | – | – | – | – | 8.87 | Not Active | Not Active | Active |

— ChEMBL document CHEMBL4041521, “3-Aroylindoles display antitumor activity in vitro and in vivo: Effects of N1-substituents on biological activity” (Eur J Med Chem, 2017)
